Measured values taken from BindingDB's records for doi:10.1021/jm970328b (University of Minnesota, 1997).
Where a SMILES comes first, the peptide text is derived from it.

Tests used:
D(2) dopamine receptor [1] = target: T1, D(2) dopamine receptor (Bos taurus, UniProt P20288); assay: Inhibitory constant of compound in absence of Gpp(NH)p calculated for the high affinity components of the [3H]spiroperidol binding to Dopamine receptor D2
Outline: (§1)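 Bovine striatal membranes (150-200 µg protein) were incubated with 0.2 nM [3H]spiroperidol and varying N-propylnorapomorphine, with or without 100 µM Gpp(NH)p and 100 nM peptidomimetic, plus 50 nM ketanserin, for 1 h at 22 °C, then GF/B filtered. Nonspecific binding was set with 1.0 µM (+)-butaclamol. A two-site fit gave high/low-affinity fractions; Ki values came via Cheng-Prusoff. Mean ± SEM of 3-4 experiments.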

D(2) dopamine receptor [2] = target: T1, D(2) dopamine receptor; assay: Inhibitory constant of compound in presence of Gpp(NH)p calculated for the low affinity components of the [3H]spiroperidol binding to Dopamine receptor D2; outline: as §1
D(2) dopamine receptor [3] = target: T1, D(2) dopamine receptor; assay: Inhibitory constant of compound in presence of Gpp(NH)p (Pre treated with 1 nM) calculated for the high affinity components of the [3H]spiroperidol binding to Dopamine receptor D2
D(2) dopamine receptor [4] = target: T1, D(2) dopamine receptor; assay: Inhibitory constant of compound in presence of Gpp(NH)p calculated for the high affinity components of the [3H]spiroperidol binding to Dopamine receptor D2; outline: as §1
D(2) dopamine receptor [5] = target: T1, D(2) dopamine receptor; assay: Inhibitory constant of compound in absence of Gpp(NH)p calculated for the low affinity components of the [3H]spiroperidol binding to Dopamine receptor D2; outline: as §1
D(2) dopamine receptor [6] = target: T1, D(2) dopamine receptor; assay: Inhibitory constant of compound in absence of Gpp(NH)p (Pre treated with 1 nM) calculated for the high affinity components of the [3H]spiroperidol binding to Dopamine receptor D2
D(2) dopamine receptor [7] = target: T1, D(2) dopamine receptor; assay: Inhibitory constant of compound in presence of Gpp(NH)p (Pre treated with 100 nM) calculated for the low affinity components of the [3H]spiroperidol binding to Dopamine receptor D2; outline: as §1
D(2) dopamine receptor [8] = target: T1, D(2) dopamine receptor; assay: Inhibitory constant of compound in presence of Gpp(NH)p (Pre treated with 100 nM) calculated for the high affinity components of the [3H]spiroperidol binding to Dopamine receptor D2; outline: as §1
D(2) dopamine receptor [9] = target: T1, D(2) dopamine receptor; assay: Inhibitory constant of compound in absence of Gpp(NH)p (Pre treated with 100 nM) calculated for the high affinity components of the [3H]spiroperidol binding to Dopamine receptor D2; outline: as §1
D(2) dopamine receptor [10] = target: T1, D(2) dopamine receptor; assay: Inhibitory constant of compound in absence of Gpp(NH)p (Pretreated with 100 nM) calculated for the high affinity components of the [3H]spiroperidol binding to Dopamine receptor D2; outline: as §1
D(2) dopamine receptor [11] = target: T1, D(2) dopamine receptor; assay: Inhibitory constant of compound in absence of Gpp(NH)p (Pre treated with 1 uM) calculated for the high affinity components of the [3H]spiroperidol binding to Dopamine receptor D2
D(2) dopamine receptor [12] = target: T1, D(2) dopamine receptor; assay: Inhibitory constant of compound in presence of Gpp(NH)p (Pre treated with 1 uM) calculated for the high affinity components of the [3H]spiroperidol binding to Dopamine receptor D2
D(2) dopamine receptor [13] = target: T1, D(2) dopamine receptor; assay: Percentage of receptor in the high affinity form for the compound to Dopamine receptor D2 in absence of Gpp(NH)p (pre treated with 1 uM)

T1 sequence (P20288 whole entry): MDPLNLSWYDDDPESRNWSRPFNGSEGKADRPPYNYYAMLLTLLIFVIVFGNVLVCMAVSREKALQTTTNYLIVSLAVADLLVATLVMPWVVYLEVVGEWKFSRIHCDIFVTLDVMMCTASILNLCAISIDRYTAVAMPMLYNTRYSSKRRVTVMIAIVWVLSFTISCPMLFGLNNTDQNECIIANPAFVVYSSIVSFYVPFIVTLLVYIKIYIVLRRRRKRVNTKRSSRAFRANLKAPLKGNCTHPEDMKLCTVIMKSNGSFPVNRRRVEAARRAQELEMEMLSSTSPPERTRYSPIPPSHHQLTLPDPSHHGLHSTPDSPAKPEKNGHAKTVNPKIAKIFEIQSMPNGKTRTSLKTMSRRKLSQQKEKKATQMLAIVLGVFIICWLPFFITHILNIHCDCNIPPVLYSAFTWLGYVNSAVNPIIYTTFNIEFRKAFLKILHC

In the case of `NC(=O)CN1CCC(N2CC(=O)N3CCC[C@H]3C2=O)C1=O` (stereo partly drawn) [2-[3-((2R,8aS)-1,4-Dioxo-hexahydro-pyrrolo[1,2-a]pyrazin-2-yl)-2-oxo-pyrrolidin-1-yl]-acetamide], the Ki (D(2) dopamine receptor [1]) is reported as 0.08 nM, the Ki (D(2) dopamine receptor [2]) is reported as 50 nM and the Ki (D(2) dopamine receptor [3]) is reported as 0.05 nM. It also gave a Ki (D(2) dopamine receptor [4]) of 0.19 nM, a Ki (D(2) dopamine receptor [5]) of 69 nM and a Ki (D(2) dopamine receptor [6]) of 0.02 nM.
With `NC(=O)[C@H]1CS[C@@H]2CC(N3CC(=O)N4CCC[C@H]4C3=O)C(=O)N12` (stereo partly drawn) [(3S,7aR)-6-((2R,8aS)-1,4-Dioxo-hexahydro-pyrrolo[1,2-a]pyrazin-2-yl)-5-oxo-hexahydro-pyrrolo[2,1-b]thiazole-3-carboxylic acid amide] the Ki (D(2) dopamine receptor [1]) was 0.098 nM, the Ki (D(2) dopamine receptor [7]) was 106 nM and the Ki (D(2) dopamine receptor [2]) was 183 nM. The Ki (D(2) dopamine receptor [8]) was 0.067 nM, the Ki (D(2) dopamine receptor [4]) was 0.14 nM and the Ki (D(2) dopamine receptor [5]) was 171 nM. The Ki (D(2) dopamine receptor [9]) was 0.066 nM.
`CC(C)C[C@@H](C(=O)NCC(N)=O)N1CC(=O)N2CCC[C@H]2C1=O` [(S)-2-((S)-1,4-Dioxo-hexahydro-pyrrolo[1,2-a]pyrazin-2-yl)-4-methyl-pentanoic acid carbamoylmethyl-amide] gave a Ki (D(2) dopamine receptor [1]) of 0.08 nM, a Ki (D(2) dopamine receptor [7]) of 104 nM and a Ki (D(2) dopamine receptor [2]) of 172 nM. It also gave a Ki (D(2) dopamine receptor [8]) of 0.08 nM, a Ki (D(2) dopamine receptor [4]) of 0.12 nM and a Ki (D(2) dopamine receptor [5]) of 120 nM. The Ki (D(2) dopamine receptor [10]) was 0.068 nM.
With `CC(C)C[C@H](NC(=O)[C@@H]1CCCN1)C(=O)NCC(N)=O` [L-pro-L-leu-gly-NH2] (H-Pro-Leu-Gly-NH2) the Ki (D(2) dopamine receptor [1]) was 0.09 nM, the Ki (D(2) dopamine receptor [11]) was 0.04 nM and the Ki (D(2) dopamine receptor [2]) was 60 nM. For the same molecule, the Ki (D(2) dopamine receptor [12]) was 0.06 nM, the Ki (D(2) dopamine receptor [4]) was 0.13 nM and the Ki (D(2) dopamine receptor [5]) was 73 nM. The percent high-affinity form (D(2) dopamine receptor [13]) was 61 nM.
